The source of these data is ChEMBL document CHEMBL1914431, “Discovery of a novel series of nonacidic benzofuran EP1 receptor antagonists” (Bioorg Med Chem Lett, 2011).

In data set [1] the target is T1, Prostaglandin E2 receptor EP1 subtype (Homo sapiens, UniProt P34995).
T1 sequence (P34995 whole entry): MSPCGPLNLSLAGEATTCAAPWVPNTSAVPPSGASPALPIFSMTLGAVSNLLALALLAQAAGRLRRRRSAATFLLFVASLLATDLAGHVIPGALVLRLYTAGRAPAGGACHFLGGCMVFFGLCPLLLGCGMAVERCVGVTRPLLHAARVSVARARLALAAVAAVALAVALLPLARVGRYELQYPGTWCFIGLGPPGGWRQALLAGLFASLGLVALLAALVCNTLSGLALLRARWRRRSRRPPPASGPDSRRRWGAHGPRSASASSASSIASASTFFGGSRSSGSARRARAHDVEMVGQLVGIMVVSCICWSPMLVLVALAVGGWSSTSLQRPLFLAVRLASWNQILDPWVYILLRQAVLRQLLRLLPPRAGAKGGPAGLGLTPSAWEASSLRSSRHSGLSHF
Briefly: Displacement of [3H]PGE2 from human prostanoid EP1 receptor expressed in CHO-K1 cells after 30 mins by topcount liquid scintillation counting. It is filed as cell-based. The essentials: (§1)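 Radioligand binding at the EP1 receptor. Either [3H]-GW875240X or [3H]-PGE2 is the displaced ligand. Values are pIC50, means of at least three experiments.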

Data set [2] concerns the target T1, Prostaglandin E2 receptor EP1 subtype. Nature of the data set: Displacement of [3H]GW875240X from human prostanoid EP1 receptor expressed in CHO-K1 cells after 45 mins by topcount liquid scintillation counting. It is filed as cell-based. The essentials:
as §1

Data set [3] has the same target. Nature of the data set: Antagonist activity at human recombinant EP1 receptor expressed in CHO-K1 cells assessed as inhibition of PGE2-mediated intracellular calcium mobilization by FLIPR method. It is filed as functional, cell-based.
For data set [4], the target named is T2, Prostaglandin E2 receptor EP3 subtype (Homo sapiens, UniProt P43115).
T2 sequence (P43115 whole entry): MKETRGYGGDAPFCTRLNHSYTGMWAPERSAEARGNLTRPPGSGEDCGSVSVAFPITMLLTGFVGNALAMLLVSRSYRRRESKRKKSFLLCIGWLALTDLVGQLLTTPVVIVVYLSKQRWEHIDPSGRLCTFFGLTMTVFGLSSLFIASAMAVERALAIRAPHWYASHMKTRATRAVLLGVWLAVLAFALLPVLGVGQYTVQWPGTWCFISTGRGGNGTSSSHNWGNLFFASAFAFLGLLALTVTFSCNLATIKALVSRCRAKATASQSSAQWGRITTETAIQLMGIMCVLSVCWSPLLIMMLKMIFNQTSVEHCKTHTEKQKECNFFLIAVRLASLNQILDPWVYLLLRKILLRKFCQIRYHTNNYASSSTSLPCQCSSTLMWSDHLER
Nature of the data set: Antagonist activity at human recombinant EP3 receptor expressed in CHO-K1 cells assessed as inhibition of PGE2-mediated intracellular calcium mobilization by FLIPR method. Format: functional, cell-based.

Data set [5] deals with Liver microsomes. Briefly: Intrinsic clearance in human liver microsomes. Format: ADME, Microsome.
Data set [6] in a line: Solubility of the compound in water after 1 hr. Format: physicochemical. Summed up: (§2)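 Solubility is measured after 1 h in water, SGF, FaSSIF and FeSSIF, in µg/mL.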
The nature of data set [7]: Solubility of the compound in simulated gastric fluid after 1 hr. It is filed as physicochemical. The essentials: as §2
Data set [8] in a line: Solubility of the compound in fasted state simulated intestinal fluid after 1 hr. Format: physicochemical. The essentials:
as §2

A short description of data set [9]: Lipophilicity, log D of compound at pH 7.4 by shake flask method. Format: physicochemical. The settings on record: buffer. Summed up:
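Log D is determined by the shake flask method at pH 7.4.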

A short description of data set [10]: Blood clearance in rat at 1 mg/kg, iv. It is filed as ADME, organism-based. Details: dose 1 mg/kg, route intravenous.
Data set [11] can be described thus: Volume of distribution at steady state in rat at 1 mg/kg, iv. Format: ADME, organism-based. Conditions: in vivo, read-out: Vdss. Further details: dose 1 mg/kg, route intravenous.
Data set [12] is described as follows: Half life in rat at 1 mg/kg, iv. It is filed as ADME, organism-based. Details: dose 1 mg/kg, route intravenous. The settings on record: in vivo.
Data set [13] relates to Rattus norvegicus. Briefly: Analgesic activity in rat assessed as reversal of complete Freund's adjuvant-induced inflammatory pain at 10 mg/kg, po after 1 hr post dose. It is filed as functional. The essentials:
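Rat CFA inflammatory pain model. Oral dosing in 1% methylcellulose. Hypersensitivity reversal is read by weight bearing, at 1 h post-dose. The 5 mg/kg study was also read at 3 h. Dose-response groups were 3, 10 and 30 mg/kg, or 1, 3 and 10 mg/kg, with ED50 derived. Celecoxib at 10 mg/kg po served as the standard.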

In data set [14] the test system is Blood. Briefly: Fraction unbound in blood of po dosed rat complete Freund's adjuvant-induced inflammatory pain model. Format: ADME, organism-based. The settings on record: in vivo.
The nature of data set [15]: Ratio of drug level in brain to blood in rat complete Freund's adjuvant-induced inflammatory pain model at 10 mg/kg, po after 1 hr. Format: ADME, organism-based. Further details: dose 10 mg/kg, route oral. The settings on record: read-out: BBR. The essentials:
(§3)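 Blood and brain samples are taken from CFA rats after oral dosing in 1% methylcellulose. Sampling is at 1 h post-dose, and at 3 h in the 5 mg/kg study. Concentrations are in µM or nM, n = 7 or n = 6 for blood and n = 3 for brain. The brain:blood ratio is calculated from the same rats.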

Data set [16] can be described thus: Drug level in brain of rat complete Freund's adjuvant-induced inflammatory pain model at 10 mg/kg, po after 1 hr. Format: ADME, organism-based. Details: dose 10 mg/kg, route oral. The settings on record: read-out: Drug uptake. The essentials:
as §3

Data set [17] deals with Rattus norvegicus. Nature of the data set: Analgesic activity in rat chronic joint pain model at 30 mg/kg, po bid. Further details: dose 30 mg/kg. Format: functional, organism-based. The essentials:
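Rat joint pain model of chronic inflammatory pain. Oral dosing b.i.d. at 1, 3, 10 and 30 mg/kg, or at 0.3, 1, 3 and 10 mg/kg. Reversal of hypersensitivity is scored, with statistical significance testing, and ED50 is calculated.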

Data set [18] is described as follows: Drug level in blood of rat complete Freund's adjuvant-induced inflammatory pain model at 10 mg/kg, po after 1 hr. It is filed as ADME, organism-based. Further details: dose 10 mg/kg, route oral. The settings on record: read-out: Drug uptake. Summed up:
as §3

Data set [19] concerns Brain. Nature of the data set: Fraction unbound in brain of po dosed rat complete Freund's adjuvant-induced inflammatory pain model. It is filed as ADME, organism-based. The settings on record: in vivo.

SMILES strings stand for the structures. Values after ≈ are worked out from the molar mass of the structure shown. Active and inactive are the calls of the source. No cut-off for these calls is given here.

In the case of `CNCc1ccc(NC(=O)c2cc(C)n(Cc3cc(Cl)cc4cc(C(C)C)oc34)n2)cc1`, in data set [1], the concentration for half-maximal inhibition (IC50) was 63.1 nM.
In turn, `CCCc1cc2cc(Cl)cc(Cn3nc(C(=O)O)cc3C)c2o1` gave a half-maximal inhibitory concentration (IC50) in data set [2] of 25.1 nM.
Take `Cc1cc(C(=O)O)nn1Cc1cc(Cl)cc2cc(-c3ccccc3)oc12`: the IC50 in data set [2] was 2 nM.
Compound `Cc1cc(C(=O)NN2CCCCC2)nn1Cc1cc(Cl)cc2cc(C(C)C)oc12` showed a half-maximal inhibitory concentration (IC50) in data set [1] of 100 nM.
`Cc1cc(C(=O)NCC(O)C(F)(F)F)nn1Cc1cc(Cl)cc2cc(-c3ccccc3)oc12` (configuration not stated) gave a concentration for half-maximal inhibition (IC50) in data set [2] of 25.1 nM.
In turn, `Cc1cc(C(=O)NC2CCNCC2)nn1Cc1cc(Cl)cc2cc(C(C)C)oc12` had a 50% inhibitory concentration (IC50) in data set [1] of 794 nM.
Turning to `Cc1cc(NC(=O)CC2CCNCC2)nn1Cc1cc(Cl)cc2cc(-c3ccccc3)oc12`, in [2], the 50% inhibitory concentration (IC50) was 63.1 nM.
The same measure, in the same setting: for `Cc1cc(C(=O)NC(C)C)nn1Cc1cc(Cl)cc2cc(-c3ccccc3)oc12` the value was 10 nM; for `Cc1cc(C(=O)O)nn1Cc1cc(Cl)cc2cc(C3CC3)oc12`, 50.1 nM; for `Cc1cc(NC(=O)C2CCNCC2)nn1Cc1cc(Cl)cc2cc(-c3ccccc3)oc12`, 100 nM.
With `Cc1cc(C(=O)O)nn1Cc1cc(Cl)cc2cc(C(C)C)oc12`, the figures for the Ki in data set [3] and in data set [4] were 0.398 nM and 1000 nM, respectively. This compound also showed an IC50 in data set [1] of 5.01 nM.
`Cc1cc(C(=O)NC[C@H]2CCCO2)nn1Cc1cc(Cl)cc2cc(-c3ccccc3)oc12` gave an IC50 in data set [2] of 6.31 nM.
The same measure, in the same setting: the same measure for `Cc1cc(C(=O)O)nn1Cc1cc(Cl)cc2cc(C3CCCCC3)oc12`: 3.98 nM.
`Cc1cc(C(=O)O)nn1Cc1cc(Cl)cn2cc(C(C)C)nc12` showed an IC50 in data set [1] of 501 nM.
In the case of `Cc1cc(C(=O)NN2CCOCC2)nn1Cc1cc(Cl)cc2cc(-c3ccccc3)oc12`, the IC50 in data set [2] is 10 nM. This compound had a CL in [5] of 1.1 mL/min/g. Further, the solubility at 1 h in data set [6] was 171 µg/mL (≈ 379 µM); in data set [7] it was 227 µg/mL (≈ 503 µM); in data set [8], 382 µg/mL (≈ 847 µM). The log distribution coefficient (logD) in data set [9] came to 3. This compound showed a clearance in [10] of 22 mL/min/kg. The Vd in data set [11] was 3.5 L/kg. This compound showed a half-life in [12] of 2.1 h. Besides, the Activity in data set [13] was found to be 49%. Also, the Fu came out at 0.662% in data set [14] and 0.17% in data set [19]. In data set [15], the Kp at 1 h came to 1.7. Further, the concentration at 1 h in [16] turned out to be 3.97 µM; in data set [18] it was 2.34 µM. Besides, the outcome in data set [17] was Active.
